# Compounds with a hit are over-represented: about 4% of the library has one in this group of screens.
# Smad3 inh: blocks human Smad3 binding to FoxH1 peptide. hit rate 0.29% among 88,000. AID 630. TR-FRET Smad3/Dy647-FoxH1 peptide binding, europium anti-His. inhibition, % at 25 µM;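 active means compounds that reduce the energy-transfer binding signal between the protein and its labelled peptide by more than half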;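 further: 0% = Smad3 plus labelled peptide maximal FRET and 100% = peptide-only background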
# HIV Rev-RRE inh: inhibitors of HIV-1 Rev-RRE RNA interaction | P05866 | Rev peptide-RRE RNA binding, FRET | inhibition, % at 8 µM | hit rate 0.79% among 97,000;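 active means inhibition above the screen-wide mean plus 3 SD, cut at about 35% in these data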;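 further: 0% = median DMSO wells and 100% = median Neomycin B control wells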
# Target sequence (P05866 whole entry, looked up): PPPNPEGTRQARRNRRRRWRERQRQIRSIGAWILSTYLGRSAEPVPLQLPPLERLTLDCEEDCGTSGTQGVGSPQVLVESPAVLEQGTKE
#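 Assay system: labelled RRE RNA duplex and labelled Rev peptide / Medium: HEPES pH 7.5 salt buffer with EDTA / Reagent: labelled Rev peptide / Schedule: 5 + 15 min at 25 °C / Signal: FRET, excitation 480 nm, emission 540 nm donor and 671 nm acceptor / Benchmarks: DMSO and neomycin B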
# ERa SRC1 inh: ER-alpha (human) coactivator binding inhibition; P03372; TR-FRET ER-alpha LBD / SRC-1 peptide, estradiol-bound; inhibition, % at 25.6 µM; hit rate 1.7% among 86,000; AID 629; in the data active means inhibition above about 50%;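 further: 0% = receptor plus peptide control and 100% = peptide only without receptor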
# FAK inh: blocks human focal adhesion kinase activity; Q05397; biochemical FAK kinase activity assay; inhibition, %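 (tested at 7 µM)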; hit rate 0.84% among 97,000; AID 727;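 further: 0% = DMSO and 100% = reference compound high control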
# ERb SRC1 inh: ER-beta (human) coactivator binding inhibition; Q92731; TR-FRET ER-beta LBD / SRC1-Cy5 peptide binding; receptor agonist-loaded with 1 µM estradiol; inhibition, % at 25.6 µM; hit rate 1.3% among 86,000; AID 633;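 active means compounds whose percent inhibition of the receptor-coactivator binding signal exceeds about 50% in the single-dose screen, limit read from the data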;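 further: 0% = receptor plus peptide wells without compound and 100% = peptide-only wells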
# ERa SRC1 pot: ER-alpha (human) coactivator binding potentiation | hit rate 1.3% among 86,000 | AID 639 | coactivator binding (% of control), % at 25.6 µM | TR-FRET ERalpha-LBD/SRC-Cy5 coactivator binding, 2 h; 100 = basal binding, no effect | P03372; in the data active means activity above about 200%;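 further: binding measured in presence of low estradiol as agonist stimulus; 0% = peptide alone without receptor and 100% = receptor with peptide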
# FAK inh confirm: confirmation of human focal adhesion kinase (FAK) inhibitors; shares compounds with FAK inh; FAK kinase biochemical inhibition assay; inhibition, % at 7 µM; hit rate 28% among 750; AID 794
# * = called active by the depositor; i = inactive; . = no result given; [ ] = another dose, or the depositor's remark. Unless noted, no stated cut-off is given here; in the data, active means inhibition above about 19%; inactive means the rest.
SMILES,Smad3 inh,HIV Rev-RRE inh,ERa SRC1 inh,FAK inh,ERb SRC1 inh,ERa SRC1 pot,FAK inh confirm
CC(C)[C@H](N=Cc1ccccc1O)C(=O)O,-4,.,.,.,.,.,.
CCOc1cccc(CNc2ccc(O)cc2)c1OCc1ccc(Cl)cc1,.,0,.,30*,.,.,-1
CCCN(CCC)S(=O)(=O)c1ccc(NS(=O)(=O)c2ccc(F)cc2)cc1,-2,4,-5,-8,-7,103,.
CC1CCN(C2=NC(=O)/C(=C/c3cn(-c4ccccc4)nc3-c3cccc(S(=O)(=O)N(C)C)c3)S2)CC1,.,-4,.,4,.,.,.
CC1(C)CCCN(C(=O)c2coc(=O)c(Br)c2)C1,61*,-36,90*[fluorescence artefact?],46*,83*,14,68*
CC(C)(C)c1cc2cccnc2n1Cc1cccc(Cl)c1,.,-12,.,3,.,.,.
CCC(=O)Nc1nnc(Sc2ccc(N(C)C)cc2)s1,.,4,.,21*,.,.,1
O=C1c2ccccc2C(=O)C1c1ccnc2ccccc12,33,9,15,51*,31,242*,34*
COc1cc(OC)cc(-c2nnc(Nc3nc4c(F)cccc4s3)o2)c1,-4,7,34,36*,33,436*[fluorescence artefact?],10
COc1ccc(Cl)cc1NC(=O)c1cccnc1,0,3,-2,3,-2,102,.
O=C(Nc1ccccc1Cl)ON=C1c2ccccc2-c2ccccc21,.,11,.,35*,.,.,11
CCc1nc(NCc2cccnc2)c2oc3ccccc3c2n1,-17,4,-3,20*,-1,100,5
CC(=O)N(/N=C1\Sc2ccccc2C1=O)c1ccccc1C,11,9,38,22*,14,55,17
CC(C)C(C(=O)O)N1C(=O)/C(=C/C=C/c2ccco2)SC1=S (stereo not given),.,-76,.,88*,.,.,17
O=C(c1cccc(S(=O)(=O)N2CCCC2)c1)N1CCN(c2ccccc2F)CC1,-9,9,-2,35*,-6,99,-1
CCOc1cc2[nH]c(=O)n(CCc3ccc(OC)c(OC)c3)c(=O)c2cc1OCC,6,-1,10,-5,13,177,.
O=C(CSc1nc2ccccc2c(=O)n1Cc1ccco1)N1CCCCCC1,-3,8,14,36*,3,106,10
Cn1cnc([N+](=O)[O-])c1SCC(=O)O,-6,.,.,.,.,.,.
Cn1ccnc1SCC(=O)Nc1ccc2c(c1)COC2=O,5,6,24,5,22,95,.
O=C1CSC(c2cn(-c3ccccc3)nc2-c2cc3ccccc3oc2=O)N1Cc1cccnc1 (stereo not given),-4,7,0,-1,-4,118,.
O=C(c1ccco1)N(CCC(c1ccccc1)c1ccco1)Cc1ccco1 (stereo not given),.,8,.,20*,.,.,4
O=C(Nc1ccccc1)ON=C1c2ccccc2-c2ccccc21,.,11,.,41*,.,.,9
COc1ccc2nccc(SCC(=O)O)c2c1,1,.,.,.,.,.,.
Cc1ccc(S(=O)(=O)OCC(=O)O)cc1,0,.,.,.,.,.,.
Cc1oc(-c2ccccc2F)nc1CS(=O)(=O)CC(=O)NCc1ccco1,78*,-35,91*[fluorescence artefact?],27*,91*[fluorescence artefact?],22,-1
Nn1c(Nc2ccccc2)nc2ccccc2c1=O,-4,5,-2,9,2,124,.
Cc1ccc2c(c1)c1c3n2CCN(C(=O)C2CC2)C3CCC1 (stereo not given),11,7,2,4,-1,98,.
Cn1c(Sc2ccc(-c3cccnc3)n2C)ccc1-c1cccnc1,-2,.,.,.,.,.,.
CCOc1ccc(S(=O)(=O)N(CC(=O)N/N=C/c2ccc(-c3ccc([N+](=O)[O-])cc3)o2)c2ccccc2)cc1,.,26,.,45*,.,.,21*
Cc1ccccc1OCC(=O)NNC(=O)c1ccc(-c2ccccc2)cc1,.,3,.,20*,.,.,3

# Screening results from PubChem BioAssay.
